Data as given in ChEMBL document CHEMBL1121405, “Antihypertensive indole derivatives of phenoxypropanolamines with beta-adrenergic receptor antagonist and vasodilating activity” (1980).

Experiments:
Rattus norvegicus [1] = assay: Antihypertensive activity in spontaneously hypertensive rats after peroral administration; assay type: functional
Procedure, shortened: (§1)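 SHR, 3-day test. After about 20 min prewarming at 37 °C, indirect systolic pressure by tail cuff at 0 (control), 22, 24, 26 and 46 h. Oral dosing at 0 and 22 h, at 100 mg/kg unless footnoted otherwise. Groups of five rats; maximum mean fall from the control reading is rated in bands (<25, 25-34, 35-44, ≥45 mmHg).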

Rattus norvegicus [2] = organism: Rattus norvegicus; assay: Intrinsic sympathomimetic action in reserpinized rats; assay type: functional
Procedure, shortened: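 Reserpinized rats given 0.3 mg/kg iv. Read-out is increase in heart rate (bpm), mean ± SEM, n = 3-6.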

Rattus norvegicus [3] = assay: Vasodilator activity in ganglion blocked rats. Values denote percent change in mean arterial blood pressure 30 minutes after dosing rats at 3 mg/kg intravenously; assay type: functional; settings: route intravenous
Procedure, shortened: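 Male Wistar rats (275-450 g), urethane 800 mg/kg plus chloralose 60 mg/kg ip, then chlorisondamine 2.5 mg/kg ip for ganglion block. Angiotensin II infused iv at 0.25 or 0.35 μg/min to a new steady pressure. Drug given iv over 3 min; femoral mean arterial pressure recorded at 30 min as % change ± SEM.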

Rattus norvegicus [4] = assay: The compound was tested for antihypertensive activity in spontaneously hypertensive rats after peroral administration, Activity value is <25 mmHg; assay type: functional; procedure, shortened: as §1
[5] = target: T1, Adrenergic receptor beta (Rattus norvegicus) (UniProt P18090+P10608+P26255); assay: Beta-adrenergic receptor blockade activity in conscious normotensive rats at a dose of 0.5 mg/kg; assay type: functional, organism-based; set-up: dose 0.5 mg/kg
Rattus norvegicus [6] = assay: The compound was tested for antihypertensive activity in spontaneously hypertensive rats after peroral administration, dosed at 30 mg/kg; assay type: functional; settings: route oral
Procedure, shortened: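 Conscious spontaneously hypertensive rats, groups of five per compound. Given orally at 0 and 22 h. Before tail-cuff readings, rats were prewarmed to 37 °C for about 20 min. Indirect systolic pressure was read at 0 (control), 22, 24, 26 and 46 h. Activity was scored from the maximum mean fall from control: under 25 mmHg (±), 25-34 (+), 35-44 (++), 45 mmHg and over (+++).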

[7] = target: T1, Adrenergic receptor beta (Rattus norvegicus); assay: The compound was tested for beta-adrenergic receptor blockade activity in conscious normotensive rats at a dose of 2 mg/kg; assay type: functional, organism-based; set-up: dose 2 mg/kg
Rattus norvegicus [8] = assay: Antihypertensive activity in spontaneously hypertensive rats after peroral administration,; assay type: functional; procedure, shortened: as §1
Rattus norvegicus [9] = assay: The compound was tested for antihypertensive activity in spontaneously hypertensive rats after peroral administration. Activity value is 35-44 mmHg; assay type: functional; procedure, shortened: as §1

Structure (SMILES) | Actvity (Rattus norvegicus [1]) | Activity (Rattus norvegicus [2]) | Delta MAP (Rattus norvegicus [3]) | also measured
Cc1ccccc1OCC(O)CNC(C)(C)Cc1c[nH]c2ccccc12 (configuration not stated) | 34 mmHg | 100 beats min-1 | -18% | 
CC(C)(Cc1c[nH]c2ccccc12)NCC(O)COc1ccccc1F (configuration not stated) |  |  | -33% | Actvity (Rattus norvegicus [4]): <25 mmHg; inhibition [5]: 58%
CC(C)NCC(O)COc1cccc2[nH]ccc12 (configuration not stated) [PINDOLOL] |  | 120 beats min-1 | -32% | Actvity (Rattus norvegicus [6]): <25 mmHg
CC(C)(Cc1c[nH]c2ccccc12)NCC(O)COc1ccccc1C#N (configuration not stated) [BUCINDOLOL] | 45 mmHg | 77 beats min-1 | -26% | inhibition [7]: 71%
CC(C)(Cc1c[nH]c2ccccc12)NCC(O)COc1ccccc1N (configuration not stated) | 44 mmHg | 105 beats min-1 | -11% | 
CC(C)(Cc1c[nH]c2ccccc12)NCC(O)COc1ccccc1C(F)(F)F (configuration not stated) | 44 mmHg | 88 beats min-1 | -34% | 
Cc1ccc(OCC(O)CNC(C)(C)Cc2c[nH]c3ccccc23)c(C)c1 (configuration not stated) | 34 mmHg |  | 13% | 
CSc1ccccc1OCC(O)CNC(C)(C)Cc1c[nH]c2ccccc12 (configuration not stated) |  |  | -29% | 
CC(C)NCC(O)COc1cccc2ccccc12 (configuration not stated) [PROPRANOLOL] | <25 mmHg |  |  | 
CCC(C)c1ccccc1OCC(O)CNC(C)(C)Cc1c[nH]c2ccccc12 (configuration not stated) |  | -8 beats min-1 | 22% | Actvity (Rattus norvegicus [8]): <25 mmHg
CC(C)(Cc1c[nH]c2ccccc12)NCC(O)COc1ccccc1C1CCCCC1 (configuration not stated) | <25 mmHg |  | 18% | 
CC(C)(Cc1c[nH]c2ccccc12)NCC(O)COc1ccccc1-c1ccccc1 (configuration not stated) |  |  | 12% | Actvity (Rattus norvegicus [8]): <25 mmHg
CC(C)(Cc1c[nH]c2ccccc12)NCC(O)COc1ccccc1C(N)=O (configuration not stated) | 44 mmHg | 74 beats min-1 | -25% | 
CC(C)(Cc1c[nH]c2ccccc12)NCC(O)COc1ccccc1[N+](=O)[O-] (configuration not stated) | <25 mmHg | 106 beats min-1 | -38% | 
Cc1cc(Cl)ccc1OCC(O)CNC(C)(C)Cc1c[nH]c2ccccc12 (configuration not stated) |  |  | 11% | 
CC(C)(Cc1c[nH]c2ccccc12)NCC(O)COc1ccccc1 (configuration not stated) | <25 mmHg | 141 beats min-1 | -26% | 
Cc1cccc(C)c1OCC(O)CNC(C)(C)Cc1c[nH]c2ccccc12 (configuration not stated) |  |  | -4% | Actvity (Rattus norvegicus [8]): <25 mmHg
Cc1cccc(OCC(O)CNC(C)(C)Cc2c[nH]c3ccccc23)c1C (configuration not stated) |  |  | 8% | Actvity (Rattus norvegicus [9]): 44 mmHg; inhibition [5]: 79%
Cc1cc(S(C)(=O)=O)ccc1OCC(O)CNC(C)(C)Cc1c[nH]c2ccccc12 (configuration not stated) | <25 mmHg |  | -8% | 
